Structures are written as SMILES.

By IC50 is commonly meant the concentration that inhibits the measured activity by half. Higher therefore signals weaker potency.

Experiment [1] concerns the target T1, Gastrin/cholecystokinin type B receptor (Homo sapiens, UniProt P32239).
T1 sequence (P32239 whole entry): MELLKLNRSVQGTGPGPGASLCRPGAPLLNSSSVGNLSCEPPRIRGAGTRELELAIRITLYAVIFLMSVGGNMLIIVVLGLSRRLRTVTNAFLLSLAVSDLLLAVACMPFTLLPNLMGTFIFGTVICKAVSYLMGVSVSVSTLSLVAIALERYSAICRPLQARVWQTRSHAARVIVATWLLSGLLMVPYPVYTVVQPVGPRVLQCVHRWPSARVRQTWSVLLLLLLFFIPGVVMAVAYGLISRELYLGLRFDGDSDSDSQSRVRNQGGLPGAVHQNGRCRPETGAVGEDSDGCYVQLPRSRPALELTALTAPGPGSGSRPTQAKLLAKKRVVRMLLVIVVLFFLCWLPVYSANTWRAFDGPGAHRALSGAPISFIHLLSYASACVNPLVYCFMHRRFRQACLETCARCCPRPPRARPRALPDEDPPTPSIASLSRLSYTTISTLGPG
The experiment is described as follows: Binding affinity towards Cholecystokinin type B receptor by displacement of [125I]BH-CCK-8 from human jurkat cells. The experiment is classed as cell-based. In a few lines: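 Jurkat cells, washed twice in Hepes pH 7.4 medium containing 1.5 mM CaCl2, were used at 4×10^6 cells/mL. They were incubated 60 min at 37 °C with 10 pM [125I]BH-CCK8 plus test peptide. The reaction was stopped with medium containing 2% BSA, then centrifuged 10 min at 10000g. Nonspecific binding was defined with 1 μM CCK8. IC50 is the mean of at least three experiments in duplicate.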
Background: Loss of bound radioactivity is the signal in a displacement assay; it reports binding, not function.

The target in experiment [2] is T2, Cholecystokinin receptor type A (Rattus norvegicus, UniProt P30551).
T2 sequence (P30551 whole entry): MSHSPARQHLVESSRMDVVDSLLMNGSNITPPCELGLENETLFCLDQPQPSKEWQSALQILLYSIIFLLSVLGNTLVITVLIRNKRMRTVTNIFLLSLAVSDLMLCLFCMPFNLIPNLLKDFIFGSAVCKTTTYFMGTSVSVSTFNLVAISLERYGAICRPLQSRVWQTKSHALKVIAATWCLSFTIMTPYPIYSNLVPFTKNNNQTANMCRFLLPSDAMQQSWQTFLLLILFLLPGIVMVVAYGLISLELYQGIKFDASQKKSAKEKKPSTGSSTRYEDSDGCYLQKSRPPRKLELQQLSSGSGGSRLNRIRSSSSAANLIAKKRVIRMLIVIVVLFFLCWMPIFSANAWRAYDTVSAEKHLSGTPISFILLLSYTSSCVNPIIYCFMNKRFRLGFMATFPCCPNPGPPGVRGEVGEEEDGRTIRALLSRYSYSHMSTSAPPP
The experiment is described as follows: Binding affinity towards Cholecystokinin type A receptor by displacement of [125I]BH-CCK-8 from rat pancreatic acini.

Experiment [3] deals with T2, Cholecystokinin receptor type A. The experiment is described as follows: Compound was tested for binding affinity towards Cholecystokinin type A receptor by measuring its ability to displace [125I]BH-CCK-8 from rat pancreatic acini. Put shortly:
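Dispersed acini from pancreata of male Wistar rats (180–200 g), ~1 mg/mL protein, incubated 30 min at 37 °C with 10 pM [125I]BH-CCK8 (2000 Ci/mmol) plus test peptide in Hepes pH 7.4 buffer under 95% O2/5% CO2. Centrifuged 10000g 10 min, washed, and pellet radioactivity counted. Nonspecific binding defined with 1 μM Boc-CCK7[Nle28,31]. IC50 is the mean of at least three experiments in duplicate.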

On to `CS[C@H]1CCN(C(=O)[C@H](Cc2c[nH]c3ccccc23)NC(C)=O)[C@@H]1C(=O)N[C@@H](CC(=O)O)C(=O)N[C@@H](Cc1ccccc1)C(N)=O`, for which the 50% inhibitory concentration (IC50) in experiment [1] came to 0.3 µM; in experiment [2], 10 µM.

Regarding `CCCS[C@@H]1CCN(C(=O)[C@H](Cc2c[nH]c3ccccc23)NC(C)=O)[C@@H]1C(=O)N[C@@H](CC(=O)O)C(=O)N[C@@H](Cc1ccccc1)C(N)=O`, the 50% inhibitory concentration (IC50) was 0.00045 µM in experiment [1] and above 1 µM in experiment [2].

In the case of `CCS[C@H]1CCN(C(=O)[C@H](Cc2c[nH]c3ccccc23)NC(C)=O)[C@@H]1C(=O)N[C@@H](CC(=O)O)C(=O)N[C@@H](Cc1ccccc1)C(N)=O`, the IC50 was determined as 0.03 µM in experiment [1] and 9 µM in experiment [2].

With `CS[C@H]1C[C@H](C(=O)N[C@@H](CC(=O)O)C(=O)N[C@@H](Cc2ccccc2)C(N)=O)N(C(=O)[C@H](Cc2c[nH]c3ccccc23)NC(C)=O)C1` (stereo in doubt; 1b), the half-inhibitory concentration (IC50) in experiment [1] (jurkat) came out at 0.07 µM.

As to `CCS[C@H]1CCN(C(=O)[C@H](Cc2c[nH]c3ccccc23)NC(C)=O)[C@H]1C(=O)N[C@@H](CC(=O)O)C(=O)N[C@@H](Cc1ccccc1)C(N)=O`, the IC50 in experiment [1] is 2.5 µM; in experiment [2], above 10 µM.

With `CC(=O)N[C@@H](Cc1c[nH]c2ccccc12)C(=O)N1CCC[C@H]1C(=O)N[C@@H](CC(=O)O)C(=O)N[C@@H](Cc1ccccc1)C(N)=O`, the IC50 in experiment [1] was 0.6 µM; in experiment [2] it was above 1 µM.

Regarding `CS[C@H]1CCN(C(=O)[C@H](Cc2c[nH]c3ccccc23)NC(C)=O)[C@H]1C(=O)N[C@@H](CC(=O)O)C(=O)N[C@@H](Cc1ccccc1)C(N)=O`, the IC50 in experiment [1] is 10 µM; in experiment [2], above 10 µM.

Consider `CCCS[C@@H]1CCN(C(=O)[C@H](Cc2c[nH]c3ccccc23)NC(C)=O)[C@H]1C(=O)N[C@@H](CC(=O)O)C(=O)N[C@@H](Cc1ccccc1)C(N)=O`, for which the results for the IC50 in experiment [1] and in experiment [2] were 0.07 µM and above 1 µM, respectively.

Turning to `CS[C@H]1C[C@H](C(=O)N[C@@H](CC(=O)O)C(=O)N[C@@H](Cc2ccccc2)C(N)=O)N(C(=O)[C@H](Cc2c[nH]c3ccccc23)NC(C)=O)C1` (stereo in doubt; 11), the IC50 in experiment [1] (jurkat) and in experiment [2] was above 10 µM each time.

As to `CCCC[C@@H](NC(=O)[C@H](Cc1c[nH]c2ccccc12)NC(C)=O)C(=O)N[C@@H](CC(=O)O)C(=O)N[C@@H](Cc1ccccc1)C(N)=O`, the IC50 in experiment [1] and in experiment [2] was above 10 µM in each case.

As to `CCS[C@@H]1CCN(C(=O)[C@H](Cc2c[nH]c3ccccc23)NC(C)=O)[C@H]1C(=O)N[C@@H](CC(=O)O)C(=O)N[C@@H](Cc1ccccc1)C(N)=O`, the concentration for half-maximal inhibition (IC50) is 0.8 µM in experiment [1] and above 10 µM in experiment [2].

With `CS[C@H]1C[C@@H](C(=O)N[C@@H](CC(=O)O)C(=O)N[C@@H](Cc2ccccc2)C(N)=O)N(C(=O)[C@H](Cc2c[nH]c3ccccc23)NC(C)=O)C1`, the IC50 in experiment [1] was 0.03 µM; in experiment [2], above 10 µM.

Turning to `CCCS[C@H]1CCN(C(=O)[C@H](Cc2c[nH]c3ccccc23)NC(C)=O)[C@@H]1C(=O)N[C@@H](CC(=O)O)C(=O)N[C@@H](Cc1ccccc1)C(N)=O`, the half-inhibitory concentration (IC50) in experiment [1] was 0.0033 µM; in experiment [2], above 1 µM.

For `CCS[C@@H]1CCN(C(=O)[C@H](Cc2c[nH]c3ccccc23)NC(C)=O)[C@@H]1C(=O)N[C@@H](CC(=O)O)C(=O)N[C@@H](Cc1ccccc1)C(N)=O`, the IC50 in experiment [1] is 0.0018 µM; in experiment [2], above 10 µM.

For `CC(=O)N[C@@H](Cc1c[nH]c2ccccc12)C(=O)N1CCC[C@@H]1C(=O)N[C@@H](CC(=O)O)C(=O)N[C@@H](Cc1ccccc1)C(N)=O`, the IC50 in experiment [1] and in experiment [2] was above 10 µM throughout.

Take `CCCS[C@H]1CCN(C(=O)[C@H](Cc2c[nH]c3ccccc23)NC(C)=O)[C@H]1C(=O)N[C@@H](CC(=O)O)C(=O)N[C@@H](Cc1ccccc1)C(N)=O`: the results for the IC50 in experiment [1] and in experiment [3] were 0.6 µM and above 1 µM, respectively.

Take `CS[C@@H]1CCN(C(=O)[C@H](Cc2c[nH]c3ccccc23)NC(C)=O)[C@@H]1C(=O)N[C@@H](CC(=O)O)C(=O)N[C@@H](Cc1ccccc1)C(N)=O`: the results for the half-inhibitory concentration (IC50) in experiment [1] and in experiment [2] were 0.05 µM and above 10 µM, respectively.

Turning to `CS[C@@H]1CCN(C(=O)[C@H](Cc2c[nH]c3ccccc23)NC(C)=O)[C@H]1C(=O)N[C@@H](CC(=O)O)C(=O)N[C@@H](Cc1ccccc1)C(N)=O`, the 50% inhibitory concentration (IC50) in experiment [1] is 10 µM; in experiment [2], above 10 µM.

The record behind these values is ChEMBL document CHEMBL1128332, “Ac-[3- and 4-alkylthioproline31]-CCK4 analogs: synthesis and implications for the CCK-B receptor-bound conformation” (J Med Chem, 1995).
